In ChEMBL document CHEMBL4196172 (J Med Chem, 2018):
Active and inactive are the calls of the source. The calls are words filed in the database; no cut-off is given here.

How the values were obtained:
[1] = target: cGMP-specific 3',5'-cyclic phosphodiesterase (Homo sapiens, UniProt O76074); assay: Inhibition of human PDE5A1 catalytic domain (535 to 860 residues) expressed in Escherichia coli BL21 using 3H-cGMP as substrate after 15 mins by liquid scintillation counting
Rattus norvegicus [2] = assay: Anti-hypertensive activity in MCT-induced pulmonary hypertension Wistar rat model assessed as mean pulmonary artery pressure at 10 mg/kg, po administered for 3 weeks (reference value: 52.55 mmHg); assay type: functional
In short: (§1)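 PAH was induced in rats by monocrotaline (MCT) injection and confirmed after 3 weeks against an untreated control group. Treated groups received oral dosing and were compared with the MCT model group. Read-outs were mean pulmonary artery pressure, right ventricle hypertrophy index, and small pulmonary artery wall thickness as % of external diameter. Data are mean ± S.E.M., n = 6-9/group.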

[3] = Metabolic stability in rat liver microsomes assessed as stability rate constant at 0.5 uM; assay type: ADME, microsome
[4] = Hepatic extraction ratio in rat liver microsomes at 0.5 uM; assay type: ADME, microsome; conditions: read-out: ERH
[5] = Half life in rat liver microsomes at 0.5 uM; assay type: ADME, microsome
[6] = Intrinsic clearance in rat liver microsomes at 0.5 uM; assay type: ADME, microsome
[7] = Apparent clearance in rat liver microsomes at 0.5 uM; assay type: ADME, microsome; conditions: read-out: CLH(app)
Rattus norvegicus [8] = assay: Anti-hypertensive activity in MCT-induced pulmonary hypertension Wistar rat model assessed as reduction in wall thickness percentage at 10 mg/kg, po administered for 3 weeks; assay type: functional, organism-based; in short: as §1
Rattus norvegicus [9] = assay: Anti-hypertensive activity in MCT-induced pulmonary hypertension Wistar rat model assessed as reduction in RVHI at 10 mg/kg, po administered for 3 weeks; assay type: functional, organism-based; in short: as §1
Homo sapiens = organism: Homo sapiens; assay: Selectivity ratio of IC50 for PDE11A catalytic domain (588 to 911 residues) (unknown origin) to IC50 for human PDE5A1 catalytic domain (535 to 860 residues)
[10] = target: cGMP-dependent 3',5'-cyclic phosphodiesterase (Homo sapiens, UniProt O00408); assay: Inhibition of PDE2A catalytic domain (580 to 919 residues) (unknown origin) expressed in Escherichia coli BL21 using 3H-cGMP as substrate after 15 mins by liquid scintillation counting
[11] = Protein binding in human plasma at 1 uM after 4 hrs by LC/MS/MS analysis; assay type: ADME, cell-free; conditions: read-out: PPB (converted)
Rattus norvegicus [12] = assay: Anti-hypertensive activity in MCT-induced pulmonary hypertension Wistar rat model assessed as reduction in RVHI at 1.25 mg/kg, po administered for 3 weeks; assay type: functional, organism-based; in short: as §1
Rattus norvegicus [13] = assay: Anti-hypertensive activity in MCT-induced pulmonary hypertension Wistar rat model assessed as reduction in wall thickness percentage at 1.25 mg/kg, po administered for 3 weeks; assay type: functional, organism-based; in short: as §1
Cytochrome P450 1A2 = target: T1, Cytochrome P450 1A2 (Homo sapiens, UniProt P05177); assay: Inhibition of CYP1A2 in human liver microsomes in presence of NADPH; assay type: ADME
T1 sequence (P05177 whole entry): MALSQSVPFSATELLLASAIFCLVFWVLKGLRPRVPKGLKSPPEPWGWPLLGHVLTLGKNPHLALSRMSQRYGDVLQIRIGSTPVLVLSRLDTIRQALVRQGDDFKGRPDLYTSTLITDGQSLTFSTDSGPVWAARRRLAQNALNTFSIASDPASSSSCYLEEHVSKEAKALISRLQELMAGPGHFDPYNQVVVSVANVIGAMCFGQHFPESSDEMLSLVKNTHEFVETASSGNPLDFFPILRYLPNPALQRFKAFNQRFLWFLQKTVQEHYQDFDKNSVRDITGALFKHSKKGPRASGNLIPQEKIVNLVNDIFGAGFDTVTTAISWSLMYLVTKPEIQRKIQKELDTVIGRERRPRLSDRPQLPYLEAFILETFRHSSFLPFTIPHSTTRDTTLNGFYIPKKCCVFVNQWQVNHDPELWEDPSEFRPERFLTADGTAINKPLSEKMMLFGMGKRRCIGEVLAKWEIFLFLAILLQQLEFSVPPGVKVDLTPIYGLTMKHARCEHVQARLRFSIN

[14] = target: 3',5'-cyclic-AMP phosphodiesterase 4D (Homo sapiens, UniProt Q08499); assay: Inhibition of PDE4D2 catalytic domain (86 to 413 residues) (unknown origin) expressed in Escherichia coli BL21 using 3H-cAMP as substrate after 15 mins by liquid scintillation counting
Cytochrome P450 3A4 = Cytochrome P450 3A4 (Homo sapiens, UniProt P08684); assay: Inhibition of CYP3A4 in human liver microsomes in presence of NADPH; assay type: ADME
Rattus norvegicus [15] = assay: Anti-hypertensive activity in MCT-induced pulmonary hypertension Wistar rat model assessed as mean pulmonary artery pressure at 1.25 mg/kg, po administered for 3 weeks (reference value: 52.55 mmHg); assay type: functional; in short: as §1
Mus musculus = assay: Acute toxicity in KM mouse up to 1.5 g/kg, po administered as single dose measured after 14 days; assay type: organism-based; conditions: in vivo, 1500 mg/kg, 336 h
[16] = target: Voltage-gated inwardly rectifying potassium channel KCNH2 (Homo sapiens, UniProt Q12809); assay: Inhibition of human ERG expressed in CHO cells by automated patch clamp assay; assay type: cell-based
Cytochrome P450 2C9 = Cytochrome P450 2C9 (Homo sapiens, UniProt P11712); assay: Inhibition of CYP2C9 in human liver microsomes in presence of NADPH; assay type: ADME
[17] = target: Cone cGMP-specific 3',5'-cyclic phosphodiesterase subunit alpha' (Homo sapiens, UniProt P51160); assay: Inhibition of PDE6C catalytic domain (1 to 858 residues) (unknown origin) expressed in Escherichia coli BL21 using 3H-cGMP as substrate after 15 mins by liquid scintillation counting
Cytochrome P450 2B6 = target: T2, Cytochrome P450 2B6 (Homo sapiens, UniProt P20813); assay: Inhibition of CYP2B6 in human liver microsomes in presence of NADPH; assay type: ADME
T2 sequence (P20813 whole entry): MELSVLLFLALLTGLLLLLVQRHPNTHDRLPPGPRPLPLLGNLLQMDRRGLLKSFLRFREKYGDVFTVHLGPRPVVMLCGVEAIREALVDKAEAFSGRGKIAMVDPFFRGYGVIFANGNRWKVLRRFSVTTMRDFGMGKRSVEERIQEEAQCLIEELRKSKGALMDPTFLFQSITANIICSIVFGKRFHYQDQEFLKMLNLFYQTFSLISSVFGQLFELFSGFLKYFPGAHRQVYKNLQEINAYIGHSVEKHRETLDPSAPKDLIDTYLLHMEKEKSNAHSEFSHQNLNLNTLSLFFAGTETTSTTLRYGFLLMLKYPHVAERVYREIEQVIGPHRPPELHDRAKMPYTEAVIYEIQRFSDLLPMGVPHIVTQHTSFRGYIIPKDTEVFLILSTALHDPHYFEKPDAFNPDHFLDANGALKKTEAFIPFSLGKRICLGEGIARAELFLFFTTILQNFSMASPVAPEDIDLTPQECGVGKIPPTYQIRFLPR

[18] = target: cAMP and cAMP-inhibited cGMP 3',5'-cyclic phosphodiesterase 10A (Homo sapiens, UniProt Q9Y233); assay: Inhibition of PDE10A catalytic domain (449 to 770 residues) (unknown origin) expressed in Escherichia coli BL21 using 3H-cAMP as substrate after 15 mins by liquid scintillation counting
[19] = target: Dual 3',5'-cyclic-AMP and -GMP phosphodiesterase 11A (Homo sapiens, UniProt Q9HCR9); assay: Inhibition of PDE11A catalytic domain (588 to 911 residues) (unknown origin) expressed in Escherichia coli BL21 using 3H-cAMP as substrate after 15 mins by liquid scintillation counting
Sequence of Dual 3',5'-cyclic-AMP and -GMP phosphodiesterase 11A (Q9HCR9 whole entry, the tested form may be a part): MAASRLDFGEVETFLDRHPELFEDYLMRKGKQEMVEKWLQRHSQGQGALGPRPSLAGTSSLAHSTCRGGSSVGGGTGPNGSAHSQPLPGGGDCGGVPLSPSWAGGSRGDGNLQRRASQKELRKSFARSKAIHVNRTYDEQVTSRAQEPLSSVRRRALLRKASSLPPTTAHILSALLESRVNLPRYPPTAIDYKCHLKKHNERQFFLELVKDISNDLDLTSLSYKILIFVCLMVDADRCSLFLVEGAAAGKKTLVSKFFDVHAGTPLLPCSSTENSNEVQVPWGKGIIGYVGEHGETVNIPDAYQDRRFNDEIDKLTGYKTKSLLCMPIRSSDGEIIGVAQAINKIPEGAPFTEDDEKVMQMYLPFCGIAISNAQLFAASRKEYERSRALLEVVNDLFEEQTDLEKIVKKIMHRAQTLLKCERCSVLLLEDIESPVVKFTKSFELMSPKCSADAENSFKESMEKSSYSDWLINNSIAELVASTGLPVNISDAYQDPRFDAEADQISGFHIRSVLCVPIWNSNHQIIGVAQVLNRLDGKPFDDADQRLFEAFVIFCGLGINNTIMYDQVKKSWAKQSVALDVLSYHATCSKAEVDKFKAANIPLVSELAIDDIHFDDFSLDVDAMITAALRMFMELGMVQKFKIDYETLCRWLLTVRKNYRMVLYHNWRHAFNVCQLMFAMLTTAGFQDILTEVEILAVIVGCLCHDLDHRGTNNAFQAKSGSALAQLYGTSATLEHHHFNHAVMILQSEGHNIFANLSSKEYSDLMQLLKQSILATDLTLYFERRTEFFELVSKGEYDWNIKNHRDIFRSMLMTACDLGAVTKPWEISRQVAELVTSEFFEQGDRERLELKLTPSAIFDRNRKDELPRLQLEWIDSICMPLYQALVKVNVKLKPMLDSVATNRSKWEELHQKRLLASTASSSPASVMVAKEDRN

Sequence of Voltage-gated inwardly rectifying potassium channel KCNH2 (Q12809 whole entry): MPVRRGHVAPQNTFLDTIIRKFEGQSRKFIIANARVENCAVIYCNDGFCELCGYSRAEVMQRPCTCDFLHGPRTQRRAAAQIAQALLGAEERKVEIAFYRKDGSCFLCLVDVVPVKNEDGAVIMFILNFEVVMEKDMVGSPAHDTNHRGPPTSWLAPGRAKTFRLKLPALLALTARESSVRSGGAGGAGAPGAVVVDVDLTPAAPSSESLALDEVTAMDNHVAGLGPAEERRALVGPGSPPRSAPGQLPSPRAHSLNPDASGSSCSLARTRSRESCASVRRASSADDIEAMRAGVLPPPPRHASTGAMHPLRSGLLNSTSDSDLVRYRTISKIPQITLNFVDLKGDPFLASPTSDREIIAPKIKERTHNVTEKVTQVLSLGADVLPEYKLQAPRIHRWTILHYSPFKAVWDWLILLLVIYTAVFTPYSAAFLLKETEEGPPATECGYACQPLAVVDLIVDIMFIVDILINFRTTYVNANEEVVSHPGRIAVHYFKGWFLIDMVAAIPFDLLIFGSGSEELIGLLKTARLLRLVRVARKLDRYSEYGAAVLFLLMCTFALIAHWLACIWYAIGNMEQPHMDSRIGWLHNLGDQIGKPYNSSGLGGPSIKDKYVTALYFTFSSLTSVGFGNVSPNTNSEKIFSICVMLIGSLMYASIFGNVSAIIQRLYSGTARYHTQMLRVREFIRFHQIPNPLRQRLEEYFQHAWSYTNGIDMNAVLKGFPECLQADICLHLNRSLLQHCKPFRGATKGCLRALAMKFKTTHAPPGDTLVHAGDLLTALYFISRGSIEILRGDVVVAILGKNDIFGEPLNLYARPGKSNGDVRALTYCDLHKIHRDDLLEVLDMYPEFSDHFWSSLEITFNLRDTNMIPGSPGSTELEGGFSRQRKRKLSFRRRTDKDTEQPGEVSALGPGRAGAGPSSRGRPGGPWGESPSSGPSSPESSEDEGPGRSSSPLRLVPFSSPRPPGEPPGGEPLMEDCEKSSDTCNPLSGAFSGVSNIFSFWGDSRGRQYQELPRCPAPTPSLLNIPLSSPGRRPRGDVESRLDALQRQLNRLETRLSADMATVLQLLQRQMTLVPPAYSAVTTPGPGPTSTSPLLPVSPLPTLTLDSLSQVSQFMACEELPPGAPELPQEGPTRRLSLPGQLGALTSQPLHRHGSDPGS
Sequence of cAMP and cAMP-inhibited cGMP 3',5'-cyclic phosphodiesterase 10A (Q9Y233 whole entry, the tested form may be a part): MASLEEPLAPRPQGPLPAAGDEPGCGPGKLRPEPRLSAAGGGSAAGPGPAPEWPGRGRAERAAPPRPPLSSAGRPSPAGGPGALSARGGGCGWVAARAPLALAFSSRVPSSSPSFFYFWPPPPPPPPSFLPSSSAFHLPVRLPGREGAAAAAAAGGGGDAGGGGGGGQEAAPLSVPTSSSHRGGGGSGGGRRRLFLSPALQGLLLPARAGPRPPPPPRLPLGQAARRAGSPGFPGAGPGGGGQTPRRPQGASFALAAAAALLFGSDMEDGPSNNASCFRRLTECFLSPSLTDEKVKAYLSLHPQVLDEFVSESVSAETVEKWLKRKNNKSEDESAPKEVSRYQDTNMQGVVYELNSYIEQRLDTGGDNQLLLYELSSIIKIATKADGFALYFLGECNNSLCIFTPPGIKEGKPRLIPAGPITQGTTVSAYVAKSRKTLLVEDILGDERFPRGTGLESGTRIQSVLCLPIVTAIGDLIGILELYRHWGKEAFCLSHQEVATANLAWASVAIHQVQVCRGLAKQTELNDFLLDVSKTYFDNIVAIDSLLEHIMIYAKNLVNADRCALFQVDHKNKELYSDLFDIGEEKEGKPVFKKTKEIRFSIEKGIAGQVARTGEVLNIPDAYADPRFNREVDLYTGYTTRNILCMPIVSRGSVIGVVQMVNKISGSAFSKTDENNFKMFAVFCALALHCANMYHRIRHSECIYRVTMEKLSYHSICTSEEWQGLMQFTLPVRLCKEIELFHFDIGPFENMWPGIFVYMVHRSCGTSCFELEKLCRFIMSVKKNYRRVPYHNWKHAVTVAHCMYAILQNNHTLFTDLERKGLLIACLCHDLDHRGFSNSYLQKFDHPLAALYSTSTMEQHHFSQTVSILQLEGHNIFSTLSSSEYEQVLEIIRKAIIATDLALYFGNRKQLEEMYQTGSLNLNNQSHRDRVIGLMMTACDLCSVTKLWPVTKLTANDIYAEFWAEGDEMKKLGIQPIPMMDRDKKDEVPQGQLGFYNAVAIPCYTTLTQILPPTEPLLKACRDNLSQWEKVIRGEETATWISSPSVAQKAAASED
Sequence of Cytochrome P450 3A4 (P08684 whole entry): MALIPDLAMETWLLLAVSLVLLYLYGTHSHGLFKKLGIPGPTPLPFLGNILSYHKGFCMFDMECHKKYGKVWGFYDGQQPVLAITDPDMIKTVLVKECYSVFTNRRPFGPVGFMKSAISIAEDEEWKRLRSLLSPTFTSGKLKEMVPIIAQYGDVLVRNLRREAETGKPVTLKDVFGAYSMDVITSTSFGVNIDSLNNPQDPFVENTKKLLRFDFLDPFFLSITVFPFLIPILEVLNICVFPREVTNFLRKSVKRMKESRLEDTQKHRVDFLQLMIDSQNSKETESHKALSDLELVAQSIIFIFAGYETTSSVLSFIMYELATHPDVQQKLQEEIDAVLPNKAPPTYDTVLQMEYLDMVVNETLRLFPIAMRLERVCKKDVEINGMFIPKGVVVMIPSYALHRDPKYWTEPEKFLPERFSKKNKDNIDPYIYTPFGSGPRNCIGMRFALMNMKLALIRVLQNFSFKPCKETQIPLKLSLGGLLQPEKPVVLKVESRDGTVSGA
Sequence of cGMP-dependent 3',5'-cyclic phosphodiesterase (O00408 whole entry, the tested form may be a part): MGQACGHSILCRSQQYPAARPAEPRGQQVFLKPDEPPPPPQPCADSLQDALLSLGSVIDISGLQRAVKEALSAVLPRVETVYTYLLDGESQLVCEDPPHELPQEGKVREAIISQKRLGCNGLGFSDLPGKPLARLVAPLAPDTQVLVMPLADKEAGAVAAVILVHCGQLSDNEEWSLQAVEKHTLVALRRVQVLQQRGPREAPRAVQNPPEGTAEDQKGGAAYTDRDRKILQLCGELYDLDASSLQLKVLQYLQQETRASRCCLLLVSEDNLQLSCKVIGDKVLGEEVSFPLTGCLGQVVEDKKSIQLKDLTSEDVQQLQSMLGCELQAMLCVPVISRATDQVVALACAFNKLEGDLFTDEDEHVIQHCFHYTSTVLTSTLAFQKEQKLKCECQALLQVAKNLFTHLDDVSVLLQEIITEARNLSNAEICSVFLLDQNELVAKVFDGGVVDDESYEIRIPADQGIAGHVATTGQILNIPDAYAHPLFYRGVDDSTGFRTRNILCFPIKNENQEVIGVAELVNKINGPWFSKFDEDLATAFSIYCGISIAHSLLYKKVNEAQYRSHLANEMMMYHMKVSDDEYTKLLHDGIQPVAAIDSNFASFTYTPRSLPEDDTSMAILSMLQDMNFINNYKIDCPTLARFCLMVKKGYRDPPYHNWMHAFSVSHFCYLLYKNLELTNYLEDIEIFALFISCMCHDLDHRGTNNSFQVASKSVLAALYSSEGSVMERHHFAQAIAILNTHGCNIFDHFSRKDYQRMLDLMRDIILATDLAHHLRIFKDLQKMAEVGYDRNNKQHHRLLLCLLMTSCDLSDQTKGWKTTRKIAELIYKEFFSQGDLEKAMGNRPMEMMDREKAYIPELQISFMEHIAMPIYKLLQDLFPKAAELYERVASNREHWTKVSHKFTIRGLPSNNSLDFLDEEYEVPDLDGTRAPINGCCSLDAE
Sequence of Cytochrome P450 2C9 (P11712 whole entry, the tested form may be a part): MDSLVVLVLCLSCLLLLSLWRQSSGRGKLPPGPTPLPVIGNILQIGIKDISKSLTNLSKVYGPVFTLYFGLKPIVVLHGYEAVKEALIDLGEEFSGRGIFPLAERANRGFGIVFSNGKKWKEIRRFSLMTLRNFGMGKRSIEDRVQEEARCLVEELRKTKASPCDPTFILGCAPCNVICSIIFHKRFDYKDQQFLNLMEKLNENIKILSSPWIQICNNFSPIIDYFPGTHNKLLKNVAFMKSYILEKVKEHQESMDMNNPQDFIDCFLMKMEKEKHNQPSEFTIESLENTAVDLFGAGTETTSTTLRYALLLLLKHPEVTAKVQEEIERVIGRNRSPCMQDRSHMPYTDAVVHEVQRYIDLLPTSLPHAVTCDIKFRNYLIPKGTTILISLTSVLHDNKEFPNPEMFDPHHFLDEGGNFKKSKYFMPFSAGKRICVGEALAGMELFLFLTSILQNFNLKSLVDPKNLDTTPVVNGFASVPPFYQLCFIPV

Compound: O=c1c2ccc(F)cc2oc2c(Cc3ccc4c(c3)OCO4)[nH]c(-c3nccs3)c12
- IC50 [1]: 2.38 nM

Compound: CCCc1nn(C)c2c(=O)[nH]c(-c3cc(S(=O)(=O)N4CCN(C)CC4)ccc3OCC)nc12.O=C(O)CC(O)(CC(=O)O)C(=O)O [SILDENAFIL CITRATE]
- Activity (Rattus norvegicus [2]): 20.86 mmHg

Compound: O=c1c2cc(F)ccc2oc2c(Cc3ccc4c(c3)OCO4)[nH]c(-c3nccs3)c12
- IC50 [1]: 4.03 nM

Compound: O=c1c2c(O)cc(NCCN3CCOCC3)cc2oc2c(Cc3ccc4c(c3)OCO4)[nH]c(-c3nccs3)c12
- IC50 [1]: 0.79 nM

Compound: O=c1c2c(F)cc(Br)cc2oc2c(Cc3ccc4c(c3)OCO4)[nH]c(-c3nccs3)c12
- IC50 [1]: 2.37 nM

Compound: O=c1c2c(F)cccc2oc2c(Cc3ccc4c(c3)OCO4)[nH]c(-c3nccs3)c12
- K [3]: 0.0728
- hepatic extraction ratio at 0.5 µM [4]: 0.83
- half-life at 0.5 µM [5]: 9.52 min
- IC50 [1]: 1.41 nM
- Intrinsic clearance (CLint) [6]: 145.6 µL/min/mg
- CLint scaled at 0.5 µM [7]: 262 mL/min/kg

Compound: CN1CCN(CCNc2cc(O)c3c(=O)c4c(-c5nccs5)[nH]c(Cc5ccc6c(c5)OCO6)c4oc3c2)CC1
- K [3]: 0.1317
- hepatic extraction ratio at 0.5 µM [4]: 0.9
- half-life at 0.5 µM [5]: 5.26 min
- IC50 [1]: 0.39 nM
- Intrinsic clearance (CLint) [6]: 263.4 µL/min/mg
- CLint scaled at 0.5 µM [7]: 472 mL/min/kg

Compound: COc1cccc2oc3c(Cc4ccc5c(c4)OCO5)[nH]c(-c4nccs4)c3c(=O)c12
- IC50 [1]: 4.38 nM

Compound: COc1ccc2c(=O)c3c(-c4nccs4)[nH]c(Cc4ccc5c(c4)OCO5)c3oc2c1
- IC50 [1]: 2.64 nM

Compound: COc1c(Cl)ccc2oc3c(Cc4ccc5c(c4)OCO5)[nH]c(-c4nccs4)c3c(=O)c12
- IC50 [1]: 6.82 nM

Compound: O=c1c2cccc(Cl)c2oc2c(Cc3ccc4c(c3)OCO4)[nH]c(-c3nccs3)c12
- IC50 [1]: 2.09 nM

Compound: O=c1c2cc(Br)ccc2oc2c(Cc3ccc4c(c3)OCO4)[nH]c(-c3nccs3)c12
- IC50 [1]: 3.82 nM

Compound: CCCc1nn(C)c2c(=O)[nH]c(-c3cc(S(=O)(=O)N4CCN(C)CC4)ccc3OCC)nc12 [listing 1 of 2 here]
- Activity (Rattus norvegicus [8]): Active
- Activity (Rattus norvegicus [9]): Active

Compound: O=c1c2cc(Cl)ccc2oc2c(Cc3ccc4c(c3)OCO4)[nH]c(-c3nccs3)c12
- IC50 [1]: 9.63 nM

Compound: O=c1c2ccc(Br)cc2oc2c(Cc3ccc4c(c3)OCO4)[nH]c(-c3nccs3)c12
- IC50 [1]: 1.58 nM

Compound: CN1CC(=O)N2[C@H](c3ccc4c(c3)OCO4)c3[nH]c4ccccc4c3C[C@@H]2C1=O
- Ratio IC50 (Homo sapiens): 20

Compound: CCCc1nn(C)c2c(=O)[nH]c(-c3cc(S(=O)(=O)N4CCN(C)CC4)ccc3OCC)nc12 [listing 2 of 2 here]
- K [3]: 0.1291
- half-life at 0.5 µM [5]: 5.37 min
- Intrinsic clearance (CLint) [6]: 258.2 µL/min/mg
- CLint scaled at 0.5 µM [7]: 463 mL/min/kg

Compound: O=c1c2cc(Cl)cc(Br)c2oc2c(Cc3ccc4c(c3)OCO4)[nH]c(-c3nccs3)c12
- IC50 [1]: 3.04 nM

Compound: COCCNc1cc(O)c2c(=O)c3c(-c4nccs4)[nH]c(Cc4ccc5c(c4)OCO5)c3oc2c1
- K [3]: 0.0378 to 0.046
- IC50 [10]: 106 nM
- fraction unbound at 4 h, 1 µM [11]: 0.023
- half-life at 0.5 µM [5]: 15.1 to 18.3 min
- Activity (Rattus norvegicus [12]): Active
- Activity (Rattus norvegicus [13]): Active
- IC50 (Cytochrome P450 1A2): > 10000 nM
- IC50 [14]: 43 nM
- IC50 (Cytochrome P450 3A4): > 10000 nM
- Intrinsic clearance (CLint) [6]: 75.6 to 92 µL/min/mg
- Activity (Rattus norvegicus [15]): 19.94 mmHg
- Activity (Mus musculus): Non-Toxic
- IC50 [16]: > 30000 nM
- CLint scaled at 0.5 µM [7]: 136 to 165 mL/min/kg
- IC50 (Cytochrome P450 2C9): 135 nM
- IC50 [17]: 1.2 nM
- IC50 (Cytochrome P450 2B6): > 10000 nM
- IC50 [18]: 46 nM
- IC50 [19]: 39 nM

Compound: O=c1c2cc(F)cc(F)c2oc2c(Cc3ccc4c(c3)OCO4)[nH]c(-c3nccs3)c12
- IC50 [1]: 1.63 nM

Compound: O=c1c2ccc(Cl)cc2oc2c(Cc3ccc4c(c3)OCO4)[nH]c(-c3nccs3)c12
- IC50 [1]: 2.64 nM

Compound: O=c1c2c(O)cccc2oc2c(Cc3ccc4c(c3)OCO4)[nH]c(-c3nccs3)c12
- IC50 [1]: 1.05 nM

Compound: CNc1cc(O)c2c(=O)c3c(-c4nccs4)[nH]c(Cc4ccc5c(c4)OCO5)c3oc2c1
- IC50 [1]: 0.52 nM
